Measurements: ChEMBL document CHEMBL3351692, “Discovery and optimization of 1,3,5-trisubstituted pyrazolines as potent and highly selective allosteric inhibitors of protein kinase C-ζ” (J Med Chem, 2014)
pIC50: −log10 of the molar value. The source made the active and inactive calls. The calls are words filed in the database; no cut-off is given here.

What was measured:
[1] = biological target: T1, Protein kinase C zeta type (Homo sapiens) (UniProt Q05513); experiment: Inhibition of PKCzeta (unknown origin) expressed in HEK293 cells assessed as reduction in specific activity at 2 to 5 uM for 6 hrs after 30 mins IGF-I stimulation by in serum free medium; format: cell-based
T1 sequence (whole entry): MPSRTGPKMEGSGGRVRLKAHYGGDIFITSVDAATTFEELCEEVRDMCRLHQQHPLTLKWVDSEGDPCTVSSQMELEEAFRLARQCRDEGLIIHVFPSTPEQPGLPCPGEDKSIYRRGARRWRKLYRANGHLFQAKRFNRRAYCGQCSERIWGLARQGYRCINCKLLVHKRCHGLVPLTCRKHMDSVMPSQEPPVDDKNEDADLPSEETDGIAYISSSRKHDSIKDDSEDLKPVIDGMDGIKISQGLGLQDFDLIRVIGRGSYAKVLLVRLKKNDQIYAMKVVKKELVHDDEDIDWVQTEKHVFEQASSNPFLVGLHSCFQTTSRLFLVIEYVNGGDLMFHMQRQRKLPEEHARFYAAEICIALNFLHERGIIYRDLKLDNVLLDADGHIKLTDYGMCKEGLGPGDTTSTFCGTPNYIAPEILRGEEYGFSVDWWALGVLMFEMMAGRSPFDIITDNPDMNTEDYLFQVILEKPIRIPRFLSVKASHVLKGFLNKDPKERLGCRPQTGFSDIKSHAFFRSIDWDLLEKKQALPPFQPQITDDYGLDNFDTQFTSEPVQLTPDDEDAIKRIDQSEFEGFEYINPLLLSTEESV
Method in brief: (§1)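 HEK293 cells transfected at 80% confluency with GST-PKCζ wild-type or V297L mutant plasmids. Next day switched to DMEM with 0.1% FCS and compound or DMSO for 6 h, then IGF-I 50 ng/mL final for 30 min at 37 °C. Lysed; GST-PKCζ pulled down on glutathione beads and eluted. 50 ng per reaction assayed for kinase activity with myelin basic protein as substrate. Triplicate treatments, two independent experiments.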

[2] = biological target: Protein kinase C beta type (Homo sapiens) (UniProt P05771); experiment: Inhibition of human PKCbeta2 at 10 uM relative to control
Protein kinase C beta type (Homo sapiens), sequence (P05771 2-671 limits assumed): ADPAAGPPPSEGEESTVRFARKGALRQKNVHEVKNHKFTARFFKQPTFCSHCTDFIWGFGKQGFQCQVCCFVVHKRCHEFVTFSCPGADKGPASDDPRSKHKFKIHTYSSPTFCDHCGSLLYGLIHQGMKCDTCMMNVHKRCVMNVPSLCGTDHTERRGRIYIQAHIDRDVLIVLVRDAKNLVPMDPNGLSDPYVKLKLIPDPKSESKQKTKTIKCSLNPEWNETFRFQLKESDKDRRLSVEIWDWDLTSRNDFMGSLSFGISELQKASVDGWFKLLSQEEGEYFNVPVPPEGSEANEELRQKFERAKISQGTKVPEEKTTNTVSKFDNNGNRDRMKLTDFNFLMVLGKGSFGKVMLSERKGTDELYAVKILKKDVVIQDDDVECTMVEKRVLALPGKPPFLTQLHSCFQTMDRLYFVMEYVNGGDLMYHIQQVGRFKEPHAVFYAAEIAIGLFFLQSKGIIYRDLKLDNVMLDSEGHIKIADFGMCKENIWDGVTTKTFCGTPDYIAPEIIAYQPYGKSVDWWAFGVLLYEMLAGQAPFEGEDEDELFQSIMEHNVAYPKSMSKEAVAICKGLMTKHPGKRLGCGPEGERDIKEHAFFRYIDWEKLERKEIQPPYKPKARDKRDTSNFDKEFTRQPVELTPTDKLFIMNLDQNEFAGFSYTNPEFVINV

[3] = biological target: T1, Protein kinase C zeta type (Homo sapiens); experiment: Inhibition of PKCzeta in serum-starved human U937 cells assessed as inhibition of TNFalpha-stimulated activation loop phosphorylation at 2.5 to 5 uM by immunoblotting analysis; format: cell-based; conditions: U-937
Method in brief: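 U937 cells in RPMI/10% FBS, serum-starved 24 h, treated with compound or DMSO for 1 h, then TNFα 50 ng/mL for 30 min. Whole-cell lysates separated by SDS–PAGE (10% gel) and immunoblotted for phospho-PKCζ/λ (Thr410/403), with β-actin as loading control. Near-infrared detection. Two separate experiments.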

[4] = biological target: T2, Protein kinase C zeta type (Homo sapiens, UniProt Q05513); experiment: Inhibition of human PKCzeta assessed as phosphorylation reaction after 4 mins incubation by cell-free assay
T2 sequence (Q05513 whole entry): T1 sequence (whole entry)

RAW264.7 = experiment: Cytotoxicity against mouse RAW264.7 cells assessed as living cells at 7.5 uM by MTT assay; format: cell-based; conditions: raw264.7, 7.5 µM
Method in brief: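 RAW 264.7 macrophages: MTT viability assay run in parallel with each nitrite (Griess) experiment, same cell line and same compound treatment conditions.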

[5] = biological target: T3, Protein kinase C iota type (Homo sapiens) (UniProt P41743); experiment: Inhibition of PKCiota (unknown origin) at 20 uM
T3 sequence (whole entry): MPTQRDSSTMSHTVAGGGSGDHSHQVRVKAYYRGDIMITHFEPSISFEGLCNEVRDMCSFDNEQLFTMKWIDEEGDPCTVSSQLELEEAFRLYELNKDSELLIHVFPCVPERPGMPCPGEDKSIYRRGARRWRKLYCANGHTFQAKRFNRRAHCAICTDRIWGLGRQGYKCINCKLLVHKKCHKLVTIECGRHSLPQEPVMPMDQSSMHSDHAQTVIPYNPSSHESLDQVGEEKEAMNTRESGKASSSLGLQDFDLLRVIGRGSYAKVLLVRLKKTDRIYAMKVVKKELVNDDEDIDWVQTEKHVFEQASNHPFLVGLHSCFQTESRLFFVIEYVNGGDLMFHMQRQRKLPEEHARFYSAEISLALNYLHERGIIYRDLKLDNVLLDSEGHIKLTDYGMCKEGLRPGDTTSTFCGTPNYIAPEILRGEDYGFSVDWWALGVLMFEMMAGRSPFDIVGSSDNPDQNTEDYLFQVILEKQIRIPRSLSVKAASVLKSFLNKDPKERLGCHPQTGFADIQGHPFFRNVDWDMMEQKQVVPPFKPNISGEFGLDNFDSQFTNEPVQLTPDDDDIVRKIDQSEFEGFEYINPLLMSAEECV
Method in brief: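 Cell-free radiometric kinase assay with purified recombinant PKCι under conditions similar to the PKCζ assay. Reaction mixtures preincubated 4 min at 37 °C, then phosphorylation started with γ32P-ATP/Mg2+. Mean of at least two experiments.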

[6] = biological target: Protein kinase C zeta type (Homo sapiens, UniProt Q05513, V297L); experiment: Inhibition of PKCzeta val297leu mutant (unknown origin) assessed as phosphorylation reaction after 4 mins incubation by cell-free assay
Protein kinase C zeta type (Homo sapiens, UniProt Q05513, V297L), sequence (Q05513 whole entry V297L): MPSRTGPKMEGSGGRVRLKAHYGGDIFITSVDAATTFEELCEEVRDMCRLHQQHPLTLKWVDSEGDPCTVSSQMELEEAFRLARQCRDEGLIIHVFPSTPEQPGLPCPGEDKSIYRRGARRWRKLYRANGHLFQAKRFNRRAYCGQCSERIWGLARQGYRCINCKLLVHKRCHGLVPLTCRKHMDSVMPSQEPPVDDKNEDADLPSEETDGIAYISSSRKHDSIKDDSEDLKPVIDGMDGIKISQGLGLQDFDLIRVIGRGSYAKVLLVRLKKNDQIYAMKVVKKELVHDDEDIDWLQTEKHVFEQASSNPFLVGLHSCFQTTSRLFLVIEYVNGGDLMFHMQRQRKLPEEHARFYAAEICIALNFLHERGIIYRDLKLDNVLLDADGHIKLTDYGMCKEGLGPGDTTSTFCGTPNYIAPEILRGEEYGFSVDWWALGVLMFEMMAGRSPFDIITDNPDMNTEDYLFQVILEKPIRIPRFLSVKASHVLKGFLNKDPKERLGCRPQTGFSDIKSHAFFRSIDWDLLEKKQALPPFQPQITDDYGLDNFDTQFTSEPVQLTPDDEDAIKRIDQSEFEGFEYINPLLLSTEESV

Homo sapiens = species: Homo sapiens; experiment: Ratio of IC50 for PKCzeta val297leu mutant (unknown origin) to IC50 for wild type PKCzeta (unknown origin)
Method in brief: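 Cell-free radiometric assay with purified recombinant full-length PKCζ wild type or PIF-pocket V297L mutant. Enzyme present at 0.2 μM. 4 min preincubation at 37 °C, reaction started with γ32P-ATP/Mg2+. IC50 values are means of at least two experiments.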

[7] = biological target: T2, Protein kinase C zeta type; experiment: Inhibition of PKCzeta in human U937 cells assessed as inhibition of TNFalpha-induced NF-kappaB activation by reporter gene assay; format: cell-based, U-937
[8] = biological target: T1, Protein kinase C zeta type (Homo sapiens); experiment: Inhibition of PKCzeta (unknown origin) expressed in HEK293 cells assessed as reduction in specific activity for 6 hrs after 30 mins IGF-I stimulation by in serum free medium; format: cell-based; method in brief: as §1
[9] = biological target: T4, Nitric oxide synthase, inducible (Mus musculus) (UniProt P29477); experiment: Inhibition of iNOS induction in mouse RAW264.7 cells assessed as NO production at 7.5 uM; format: cell-based
T4 sequence (whole entry): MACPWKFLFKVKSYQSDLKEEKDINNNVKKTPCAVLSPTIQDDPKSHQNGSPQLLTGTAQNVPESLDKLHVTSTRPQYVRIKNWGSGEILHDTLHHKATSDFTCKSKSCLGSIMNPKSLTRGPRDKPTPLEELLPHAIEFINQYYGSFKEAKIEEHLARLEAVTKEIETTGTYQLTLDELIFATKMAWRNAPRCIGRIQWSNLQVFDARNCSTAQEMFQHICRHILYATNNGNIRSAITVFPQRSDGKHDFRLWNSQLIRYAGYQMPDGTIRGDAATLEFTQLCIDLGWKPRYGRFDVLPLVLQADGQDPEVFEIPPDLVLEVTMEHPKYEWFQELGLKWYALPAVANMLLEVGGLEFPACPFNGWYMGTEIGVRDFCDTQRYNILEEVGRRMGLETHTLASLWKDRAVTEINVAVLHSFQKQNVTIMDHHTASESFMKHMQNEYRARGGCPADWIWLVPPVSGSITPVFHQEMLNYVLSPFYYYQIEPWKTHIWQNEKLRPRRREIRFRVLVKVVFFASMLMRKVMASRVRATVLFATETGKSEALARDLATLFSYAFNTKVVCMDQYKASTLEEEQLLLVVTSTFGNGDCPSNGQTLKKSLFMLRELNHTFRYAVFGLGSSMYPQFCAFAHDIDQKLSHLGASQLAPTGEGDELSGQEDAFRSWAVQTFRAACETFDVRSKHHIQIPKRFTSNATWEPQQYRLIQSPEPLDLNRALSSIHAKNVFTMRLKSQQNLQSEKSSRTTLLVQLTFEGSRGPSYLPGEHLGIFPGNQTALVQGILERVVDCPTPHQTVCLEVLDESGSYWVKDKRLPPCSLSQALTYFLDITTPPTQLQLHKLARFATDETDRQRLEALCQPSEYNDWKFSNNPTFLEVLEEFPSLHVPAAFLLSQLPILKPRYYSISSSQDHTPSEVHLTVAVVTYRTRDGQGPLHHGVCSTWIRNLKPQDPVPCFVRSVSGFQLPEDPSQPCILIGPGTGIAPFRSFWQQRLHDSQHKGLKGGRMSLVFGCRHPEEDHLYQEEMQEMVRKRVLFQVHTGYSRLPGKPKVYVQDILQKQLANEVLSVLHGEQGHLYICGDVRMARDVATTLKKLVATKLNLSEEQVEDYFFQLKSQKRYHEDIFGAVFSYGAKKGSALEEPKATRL
Method in brief: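 RAW 264.7 cells seeded at 8 × 10⁴ per well in DMEM/10% FBS and grown 2 days. Then exposed to LPS with compound or DMSO for 20 h. Supernatant nitrite measured by Griess reaction (sulfanilamide/NED) at 550 nm minus 620 nm background, quantified against a sodium nitrite standard curve. At least four experiments in triplicate.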

[10] = biological target: Protein kinase C alpha type (Homo sapiens) (UniProt P17252); experiment: Inhibition of human PKCalpha at 10 uM relative to control
[11] = biological target: Protein kinase C beta type (Homo sapiens) (UniProt P05771); experiment: Inhibition of human PKCbeta1 at 10 uM relative to control
[12] = biological target: Protein kinase C gamma type (Homo sapiens) (UniProt P05129); experiment: Inhibition of human PKCgamma at 10 uM relative to control
[13] = biological target: Protein kinase C delta type (Homo sapiens) (UniProt Q05655); experiment: Inhibition of human PKCdelta at 10 uM relative to control
[14] = biological target: Protein kinase C epsilon type (Homo sapiens) (UniProt Q02156); experiment: Inhibition of human PKCepsilon at 10 uM relative to control
Protein kinase C epsilon type (Homo sapiens), sequence (Q02156 whole entry): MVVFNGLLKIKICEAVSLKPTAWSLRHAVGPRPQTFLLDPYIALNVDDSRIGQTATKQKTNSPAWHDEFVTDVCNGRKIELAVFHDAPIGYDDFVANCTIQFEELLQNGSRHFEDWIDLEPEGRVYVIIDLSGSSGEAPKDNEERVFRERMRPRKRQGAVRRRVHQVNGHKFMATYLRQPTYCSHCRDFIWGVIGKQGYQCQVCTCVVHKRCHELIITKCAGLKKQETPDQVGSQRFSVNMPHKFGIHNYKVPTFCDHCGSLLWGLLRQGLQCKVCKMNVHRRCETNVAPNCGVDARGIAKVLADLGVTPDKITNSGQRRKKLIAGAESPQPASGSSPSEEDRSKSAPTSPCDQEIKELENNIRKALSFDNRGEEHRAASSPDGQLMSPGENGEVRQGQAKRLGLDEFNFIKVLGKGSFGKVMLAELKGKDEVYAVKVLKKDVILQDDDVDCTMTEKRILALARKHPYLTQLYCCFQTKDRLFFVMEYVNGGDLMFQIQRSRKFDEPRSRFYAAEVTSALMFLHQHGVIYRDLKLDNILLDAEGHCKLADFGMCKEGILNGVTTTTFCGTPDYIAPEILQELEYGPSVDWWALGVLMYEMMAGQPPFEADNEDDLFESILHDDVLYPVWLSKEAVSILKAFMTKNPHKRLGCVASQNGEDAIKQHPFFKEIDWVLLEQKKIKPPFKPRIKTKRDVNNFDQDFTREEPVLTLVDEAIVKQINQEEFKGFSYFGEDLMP

[15] = biological target: Protein kinase C eta type (Homo sapiens) (UniProt P24723); experiment: Inhibition of human PKCeta at 10 uM relative to control
Protein kinase C eta type (Homo sapiens), sequence (P24723 whole entry): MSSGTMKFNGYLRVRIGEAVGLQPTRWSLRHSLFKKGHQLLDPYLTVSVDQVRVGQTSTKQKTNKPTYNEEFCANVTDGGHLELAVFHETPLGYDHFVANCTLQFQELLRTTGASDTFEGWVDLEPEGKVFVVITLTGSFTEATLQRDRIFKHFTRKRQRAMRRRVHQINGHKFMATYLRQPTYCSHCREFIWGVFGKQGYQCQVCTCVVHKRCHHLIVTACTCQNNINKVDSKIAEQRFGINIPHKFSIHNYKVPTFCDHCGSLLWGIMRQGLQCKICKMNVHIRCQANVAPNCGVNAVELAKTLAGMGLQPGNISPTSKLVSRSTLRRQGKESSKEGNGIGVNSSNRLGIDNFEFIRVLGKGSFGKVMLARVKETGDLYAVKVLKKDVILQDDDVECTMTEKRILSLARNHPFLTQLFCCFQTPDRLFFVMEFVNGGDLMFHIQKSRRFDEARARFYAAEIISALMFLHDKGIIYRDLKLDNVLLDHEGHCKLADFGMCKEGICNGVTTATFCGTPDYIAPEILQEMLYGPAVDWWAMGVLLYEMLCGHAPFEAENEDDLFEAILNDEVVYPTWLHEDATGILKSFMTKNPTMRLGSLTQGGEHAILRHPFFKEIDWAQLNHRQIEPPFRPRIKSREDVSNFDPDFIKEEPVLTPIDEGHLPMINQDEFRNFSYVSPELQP

[16] = biological target: Protein kinase C theta type (Homo sapiens) (UniProt Q04759); experiment: Inhibition of human PKCtheta at 10 uM relative to control
[17] = biological target: cAMP-dependent protein kinase catalytic subunit alpha (Homo sapiens) (UniProt P17612); experiment: Inhibition of human PKA at 10 uM relative to control
[18] = biological target: Ribosomal protein S6 kinase alpha-1 (Homo sapiens) (UniProt Q15418); experiment: Inhibition of human RSK1 at 10 uM relative to control
[19] = biological target: Ribosomal protein S6 kinase alpha-5 (Homo sapiens) (UniProt O75582); experiment: Inhibition of human MSK1 at 10 uM relative to control
[20] = biological target: Ribosomal protein S6 kinase beta-1 (Homo sapiens) (UniProt P23443); experiment: Inhibition of human p70S6K at 10 uM relative to control
Ribosomal protein S6 kinase beta-1 (Homo sapiens), sequence (P23443 whole entry, looked up): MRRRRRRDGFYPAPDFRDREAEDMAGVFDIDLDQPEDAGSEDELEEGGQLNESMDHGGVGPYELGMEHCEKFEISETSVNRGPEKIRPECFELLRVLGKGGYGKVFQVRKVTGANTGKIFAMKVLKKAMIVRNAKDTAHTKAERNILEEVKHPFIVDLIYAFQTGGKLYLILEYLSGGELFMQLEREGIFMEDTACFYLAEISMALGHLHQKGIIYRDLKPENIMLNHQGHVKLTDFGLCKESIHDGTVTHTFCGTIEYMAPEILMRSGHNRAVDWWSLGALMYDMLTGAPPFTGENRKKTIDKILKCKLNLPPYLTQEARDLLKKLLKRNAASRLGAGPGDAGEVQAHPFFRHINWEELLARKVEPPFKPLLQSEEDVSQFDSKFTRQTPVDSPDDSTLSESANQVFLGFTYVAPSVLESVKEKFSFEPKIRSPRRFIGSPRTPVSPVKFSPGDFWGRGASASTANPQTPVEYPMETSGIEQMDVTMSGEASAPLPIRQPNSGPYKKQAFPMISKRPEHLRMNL

[21] = biological target: Serine/threonine-protein kinase Sgk1 (Homo sapiens) (UniProt O00141); experiment: Inhibition of human SGK1 at 10 uM relative to control
[22] = biological target: 3-phosphoinositide-dependent protein kinase 1 (Homo sapiens) (UniProt O15530); experiment: Inhibition of human PDK1 at 10 uM relative to control
U-937 = experiment: Inhibition of Thr410 phosphorylation in serum-starved human U937 cells at 5 to 10 uM by immunoblotting analysis
[23] = biological target: Inhibitor of nuclear factor kappa-B kinase subunit beta (Homo sapiens) (UniProt O14920); experiment: Inhibition of human IKKbeta at 10 uM relative to control
Inhibitor of nuclear factor kappa-B kinase subunit beta (Homo sapiens), sequence (O14920 whole entry): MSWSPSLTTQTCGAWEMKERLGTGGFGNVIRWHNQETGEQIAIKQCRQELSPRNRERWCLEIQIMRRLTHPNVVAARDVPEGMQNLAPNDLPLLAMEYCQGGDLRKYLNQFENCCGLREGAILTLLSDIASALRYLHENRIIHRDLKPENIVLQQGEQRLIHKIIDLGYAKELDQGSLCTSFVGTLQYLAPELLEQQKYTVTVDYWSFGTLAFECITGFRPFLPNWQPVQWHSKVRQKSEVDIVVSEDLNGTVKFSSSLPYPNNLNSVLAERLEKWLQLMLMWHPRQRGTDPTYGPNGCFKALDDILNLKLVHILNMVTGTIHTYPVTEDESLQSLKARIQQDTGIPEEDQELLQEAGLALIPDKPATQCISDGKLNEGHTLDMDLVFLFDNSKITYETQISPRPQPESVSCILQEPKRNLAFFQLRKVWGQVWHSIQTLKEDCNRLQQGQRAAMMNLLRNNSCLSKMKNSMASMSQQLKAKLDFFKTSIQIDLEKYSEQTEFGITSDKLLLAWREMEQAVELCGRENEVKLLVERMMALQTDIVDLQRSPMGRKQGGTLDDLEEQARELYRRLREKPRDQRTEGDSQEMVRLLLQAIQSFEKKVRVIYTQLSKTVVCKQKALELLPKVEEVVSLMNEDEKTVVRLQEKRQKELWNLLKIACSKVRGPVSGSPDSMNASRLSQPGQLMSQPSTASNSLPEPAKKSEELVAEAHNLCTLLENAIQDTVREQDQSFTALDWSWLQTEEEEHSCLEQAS

[24] = biological target: Receptor-interacting serine/threonine-protein kinase 2 (Homo sapiens) (UniProt O43353); experiment: Inhibition of human RIPK2 at 10 uM relative to control
[25] = biological target: Mitogen-activated protein kinase 14 (Homo sapiens) (UniProt Q16539); experiment: Inhibition of human p38alpha MAPK at 10 uM relative to control
Mitogen-activated protein kinase 14 (Homo sapiens), sequence (Q16539 whole entry): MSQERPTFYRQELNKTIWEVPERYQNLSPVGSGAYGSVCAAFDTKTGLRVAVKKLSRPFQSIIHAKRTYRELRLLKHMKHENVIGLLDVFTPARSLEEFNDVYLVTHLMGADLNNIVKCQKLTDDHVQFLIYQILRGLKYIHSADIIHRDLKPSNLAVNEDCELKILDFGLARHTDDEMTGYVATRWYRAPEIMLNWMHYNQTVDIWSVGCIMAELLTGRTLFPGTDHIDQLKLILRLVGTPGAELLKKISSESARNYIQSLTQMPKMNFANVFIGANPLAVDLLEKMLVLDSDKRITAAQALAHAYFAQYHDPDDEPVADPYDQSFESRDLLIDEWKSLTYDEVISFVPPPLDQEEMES

[26] = biological target: Mitogen-activated protein kinase kinase kinase 7 (Homo sapiens) (UniProt O43318); experiment: Inhibition of human TAK1 at 10 uM relative to control
[27] = biological target: Serine/threonine-protein kinase TBK1 (Homo sapiens) (UniProt Q9UHD2); experiment: Inhibition of human TBK1 at 10 uM relative to control

| SMILES | inhibition [2] | inhibition [3] | pIC50 [4] | inhibition [5] [%] | pIC50 [6] | Ratio IC50 (Homo sapiens) | pIC50 [7] | inhibition [9] [%] | Activity (RAW264.7) | other results |
| --- | --- | --- | --- | --- | --- | --- | --- | --- | --- | --- |
| Cn1cc(C2=C(c3cn(CCCSC(=N)N)c4ccccc34)C(=O)NC2=O)c2ccccc21 | Active | inactive | – | – | – | – | – | – | – | inhibition [1]: inactive |
| Oc1ccc(C2CC(c3cccs3)=NN2c2ccc(Br)cc2)cc1 (stereo not drawn) | – | – | 6.30 | 21.4 | 6.00 | 2 | – | 65 | Non-toxic | – |
| CC(C)(C)C1=NN(c2ccc(Cl)cc2)C(c2ccc(O)cc2)C1 (stereo not drawn) | inactive | – | – | – | – | – | – | 50 | Non-toxic | inhibition [23]: inactive; inhibition [24]: inactive; inhibition [25]: 10%; inhibition [26]: inactive; inhibition [27]: inactive |
| CC(C)(C)C1=NN(c2ccc(Cl)cc2)C(c2ccc(O)c(Cl)c2)C1 (stereo not drawn) | – | – | 6.15 | 0 | 4.83 | 20.8 | 5.54 | – | Non-toxic | – |

More lines, main results first:

| inhibition [2] | inhibition [3] | pIC50 [4] | inhibition [5] [%] | pIC50 [6] | Ratio IC50 (Homo sapiens) | pIC50 [7] | inhibition [9] [%] | SMILES | Activity (RAW264.7) | other results |
| --- | --- | --- | --- | --- | --- | --- | --- | --- | --- | --- |
| – | – | 5.82 | 13.4 | 5.51 | 2.1 | – | – | Oc1ccc(C2CC(c3ccccc3O)=NN2c2ccc(Cl)cc2)cc1 (stereo not drawn) | Non-toxic | – |
| – | Active | 6.52 | – | – | – | 5.60 | 74 | CC(C)(C)C1=NN(c2cccc(Cl)c2)C(c2ccc(F)c(O)c2)C1 (stereo not drawn) | Non-toxic | inhibition [8]: Dose-dependent effect; inhibition [10]: 4%; inhibition [11]: inactive; inhibition [12]: 6%; inhibition [13]: inactive; inhibition [14]: inactive; inhibition [15]: inactive; inhibition [16]: inactive; inhibition [17]: inactive; inhibition [18]: 3%; inhibition [19]: inactive; inhibition [20]: inactive; inhibition [21]: 18%; inhibition [22]: 8%; inhibition (U-937): Active |
